# Tests used:
# HepG2 [1] = test: Antiproliferative activity against human HepG2 cells after 48 hrs by MTT assay; format: functional, cell-based; conditions: HepG2, 48 h
# Summary of the method: (§1)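 After 48 h, MTT (5 mg/mL in PBS) added, 4 h at 37 °C, DMSO added, absorbance read at 570 nm. IC50 is the 50% growth-inhibition concentration, mean of three independent experiments.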
# [2] = Cytotoxicity against human LO2 cells after 48 hrs by MTT assay; format: cell-based; conditions: L02, 48 h; summary of the method: as §1
# HepG2 [3] = test: Selectivity index, ratio of IC50 for human LO2 cells to human HepG2 cells
# HepG2 [4] = test: Induction of cell cycle arrest in human HepG2 cells assessed as accumulation at G0/G1 phase at IC50 after 24 hrs by propidium iodide staining-based flow cytometry (reference value: 67.5%); format: functional
# HepG2 [5] = test: Induction of cell cycle arrest in human HepG2 cells assessed as accumulation at S phase at IC50 after 24 hrs by propidium iodide staining-based flow cytometry (reference value: 16.1%); format: functional
# HepG2 [6] = test: Induction of cell cycle arrest in human HepG2 cells assessed as accumulation at G2/M phase at IC50 after 24 hrs by propidium iodide staining-based flow cytometry (reference value: 16.4%); format: functional
# HepG2 [7] = test: Induction of apoptosis in human HepG2 cells assessed as viable cells at IC50 after 4 hrs by annexin V-FITC/propidium iodide staining-based flow cytometry (reference value: 98.6%); format: functional
# HepG2 [8] = test: Induction of apoptosis in human HepG2 cells assessed as viable cells at IC50 after 24 hrs by annexin V-FITC/propidium iodide staining-based flow cytometry (reference value: 90.5%); format: functional
# HepG2 [9] = test: Induction of apoptosis in human HepG2 cells assessed as nectrotic cells at IC50 after 4 hrs by annexin V-FITC/propidium iodide staining-based flow cytometry (reference value: 0.46%); format: functional
# HepG2 [10] = test: Induction of apoptosis in human HepG2 cells assessed as nectrotic cells at IC50 after 24 hrs by annexin V-FITC/propidium iodide staining-based flow cytometry (reference value: 6.70%); format: functional
# HepG2 [11] = test: Induction of apoptosis in human HepG2 cells assessed as early apoptotic cells at IC50 after 4 hrs by annexin V-FITC/propidium iodide staining-based flow cytometry (reference value: 0.41%); format: functional
# HepG2 [12] = test: Induction of apoptosis in human HepG2 cells assessed as late apoptotic cells at IC50 after 4 hrs by annexin V-FITC/propidium iodide staining-based flow cytometry (reference value: 0.53%); format: functional
# HepG2 [13] = test: Induction of apoptosis in human HepG2 cells assessed as late apoptotic cells at IC50 after 24 hrs by annexin V-FITC/propidium iodide staining-based flow cytometry (reference value: 1.77%); format: functional
# HepG2 [14] = test: Induction of apoptosis in human HepG2 cells assessed as early apoptotic cells at IC50 after 24 hrs by annexin V-FITC/propidium iodide staining-based flow cytometry (reference value: 0.41%)
Compound,IC50 (HepG2 [1]) [µM],IC50 [2] [µM],Ratio IC50 (HepG2 [3]),further results
COC(=O)[C@H](Cc1ccccc1)NP(=O)(Oc1ccccc1)Oc1cc(O)c2c(=O)cc(-c3ccccc3)oc2c1 (stereo not given in full),> 100,> 100,,
COC(=O)CNP(=O)(Oc1ccccc1)Oc1cc(O)c2c(=O)cc(-c3ccccc3)oc2c1 (stereo not given),42.6,96.5,2.265,
COC(=O)CNP(=O)(Oc1ccccc1)Oc1ccc2c(=O)c(-c3ccc(OC(C)=O)cc3)coc2c1 (stereo not given),> 100,> 100,,
COC(=O)[C@H](C)NP(=O)(Oc1ccccc1)Oc1ccc2c(=O)c(-c3ccc(OC(C)=O)cc3)coc2c1 (stereo not given in full),5.5,24.3,4.418,Activity (HepG2 [4]): 0.7%; Activity (HepG2 [5]): 1.2%; Activity (HepG2 [6]): 98.1%; Activity (HepG2 [7]): 97.12%; Activity (HepG2 [8]): 51.19%; Activity (HepG2 [9]): 0.76%; Activity (HepG2 [10]): 2.08%; Activity (HepG2 [11]): 0.69%; Activity (HepG2 [12]): 1.43%; Activity (HepG2 [13]): 2.56%; Activity (HepG2 [14]): 44.16%
COC(=O)CNP(=O)(Oc1ccccc1)Oc1cc(OC(C)=O)c2c(=O)c(-c3ccc(OC(C)=O)cc3)coc2c1 (stereo not given),39.7,55.2,1.39,
COC(=O)CNP(=O)(Oc1ccccc1)Oc1ccc2c(=O)c(-c3ccc(O)cc3)coc2c1 (stereo not given),48.8,> 100,2.049,
COC(=O)[C@H](CC(C)C)NP(=O)(Oc1ccccc1)Oc1cc(O)c2c(=O)cc(-c3ccc(O)c(O)c3)oc2c1 (stereo not given in full),22.4,34,1.581,
COC(=O)[C@H](Cc1ccccc1)NP(=O)(Oc1ccccc1)Oc1ccc2c(=O)c(-c3ccc(O)cc3)coc2c1 (stereo not given in full),52.1,39.3,0.754,
COC(=O)[C@@H](NP(=O)(Oc1ccccc1)Oc1cc(O)c2c(=O)cc(-c3ccc(O)c(O)c3)oc2c1)C(C)C (stereo not given in full),16.6,8.2,0.494,
COC(=O)[C@H](CC(C)C)NP(=O)(Oc1ccccc1)Oc1ccc2c(=O)c(-c3ccc(O)cc3)coc2c1 (stereo not given in full),66,47.7,0.723,
COC(=O)[C@@H](NP(=O)(Oc1ccccc1)Oc1cc(OC(C)=O)c2c(=O)cc(-c3ccc(OC(C)=O)cc3)oc2c1)C(C)C (stereo not given in full),18.4,29.4,1.59,
COC(=O)[C@H](Cc1ccccc1)NP(=O)(Oc1ccccc1)Oc1cc(O)c2c(=O)c(-c3ccc(O)cc3)coc2c1 (stereo not given in full),> 100,> 100,,
COC(=O)[C@H](Cc1ccccc1)NP(=O)(Oc1ccccc1)Oc1cc(O)c2c(=O)cc(-c3ccc(O)c(O)c3)oc2c1 (stereo not given in full),15.7,39.1,2.49,
COC(=O)[C@H](Cc1ccccc1)NP(=O)(Oc1ccccc1)Oc1cc(OC(C)=O)c2c(=O)cc(-c3ccc(OC(C)=O)c(OC(C)=O)c3)oc2c1 (stereo not given in full),27.1,30.3,1.118,
COC(=O)[C@H](CC(C)C)NP(=O)(Oc1ccccc1)Oc1cc(OC(C)=O)c2c(=O)cc(-c3ccc(OC(C)=O)cc3)oc2c1 (stereo not given in full),22.1,59.8,2.706,
COC(=O)[C@H](C)NP(=O)(Oc1ccccc1)Oc1cc(OC(C)=O)c2c(=O)cc(-c3ccc(OC(C)=O)c(OC(C)=O)c3)oc2c1 (stereo not given in full),27.3,51.2,1.875,
COC(=O)CNP(=O)(Oc1ccccc1)Oc1cc(OC(C)=O)c2c(=O)cc(-c3ccc(OC(C)=O)cc3)oc2c1 (stereo not given),47.8,> 100,>2.092,
COC(=O)[C@H](Cc1ccccc1)NP(=O)(Oc1ccccc1)Oc1cc(OC(C)=O)c2c(=O)cc(-c3ccc(OC(C)=O)cc3)oc2c1 (stereo not given in full),38.5,45.9,1.192,
COC(=O)[C@H](Cc1ccccc1)NP(=O)(Oc1ccccc1)Oc1cc(O)c2c(=O)cc(-c3ccc(O)cc3)oc2c1 (stereo not given in full),36.6,> 100,>2.732,
COC(=O)[C@H](CC(C)C)NP(=O)(Oc1ccccc1)Oc1cc(OC(C)=O)c2c(=O)c(-c3ccc(OC(C)=O)cc3)coc2c1 (stereo not given in full),54,60.1,1.113,
COC(=O)[C@@H](NP(=O)(Oc1ccccc1)Oc1cc(O)c2c(=O)cc(-c3ccccc3)oc2c1)C(C)C (stereo not given in full),21.1,> 100,>5,

Compound,IC50 (HepG2 [1]) [µM],IC50 [2] [µM],Ratio IC50 (HepG2 [3]),further results
COC(=O)[C@H](C)NP(=O)(Oc1ccccc1)Oc1cc(O)c2c(=O)cc(-c3ccccc3)oc2c1 (stereo not given in full),35.3,62.3,1.765,
COC(=O)[C@H](C)NP(=O)(Oc1ccccc1)Oc1ccc2c(=O)c(-c3ccc(O)cc3)coc2c1 (stereo not given in full),28.8,20.5,0.712,
COC(=O)CNP(=O)(Oc1ccccc1)Oc1cc(O)c2c(=O)cc(-c3ccc(O)c(O)c3)oc2c1 (stereo not given),47.7,47.7,1,
COC(=O)[C@H](CC(C)C)NP(=O)(Oc1ccccc1)Oc1cc(O)c2c(=O)cc(-c3ccc(O)cc3)oc2c1 (stereo not given in full),37.2,52.8,1.419,
COC(=O)[C@H](CC(C)C)NP(=O)(Oc1ccccc1)Oc1cc(O)c2c(=O)cc(-c3ccccc3)oc2c1 (stereo not given in full),> 100,> 100,,
COC(=O)[C@H](CC(C)C)NP(=O)(Oc1ccccc1)Oc1cc(OC(C)=O)c2c(=O)cc(-c3ccc(OC(C)=O)c(OC(C)=O)c3)oc2c1 (stereo not given in full),21,38.2,1.819,
COC(=O)[C@H](CC(C)C)NP(=O)(Oc1ccccc1)Oc1cc(O)c2c(=O)c(-c3ccc(O)cc3)coc2c1 (stereo not given in full),72.3,48.2,0.667,
COC(=O)CNP(=O)(Oc1ccccc1)Oc1cc(O)c2c(=O)cc(-c3ccc(O)cc3)oc2c1 (stereo not given),59.7,71.5,1.198,
COC(=O)[C@H](C)NP(=O)(Oc1ccccc1)Oc1cc(OC(C)=O)c2c(=O)c(-c3ccc(OC(C)=O)cc3)coc2c1 (stereo not given in full),6.6,11.9,1.803,Activity (HepG2 [4]): 1.6%; Activity (HepG2 [5]): 1.8%; Activity (HepG2 [6]): 96.6%; Activity (HepG2 [7]): 97.07%; Activity (HepG2 [8]): 74.34%; Activity (HepG2 [9]): 0.97%; Activity (HepG2 [10]): 18.62%; Activity (HepG2 [11]): 0.74%; Activity (HepG2 [12]): 1.22%; Activity (HepG2 [13]): 3.06%; Activity (HepG2 [14]): 3.99%
COC(=O)CNP(=O)(Oc1ccccc1)Oc1cc(O)c2c(=O)c(-c3ccc(O)cc3)coc2c1 (stereo not given),> 100,44.5,<0.445,
COC(=O)CNP(=O)(Oc1ccccc1)Oc1cc(OC(C)=O)c2c(=O)cc(-c3ccc(OC(C)=O)c(OC(C)=O)c3)oc2c1 (stereo not given),26.4,57.1,2.163,
COC(=O)[C@H](CC(C)C)NP(=O)(Oc1ccccc1)Oc1ccc2c(=O)c(-c3ccc(OC(C)=O)cc3)coc2c1 (stereo not given in full),60,44.8,0.747,
COC(=O)[C@@H](NP(=O)(Oc1ccccc1)Oc1cc(O)c2c(=O)cc(-c3ccc(O)cc3)oc2c1)C(C)C (stereo not given in full),27.3,26,0.952,
COC(=O)[C@H](C)NP(=O)(Oc1ccccc1)Oc1cc(O)c2c(=O)cc(-c3ccc(O)cc3)oc2c1 (stereo not given in full),34.7,35.3,1.017,
COC(=O)[C@H](Cc1ccccc1)NP(=O)(Oc1ccccc1)Oc1cc(OC(C)=O)c2c(=O)c(-c3ccc(OC(C)=O)cc3)coc2c1 (stereo not given in full),63.2,> 100,1.582,
COC(=O)[C@H](Cc1ccccc1)NP(=O)(Oc1ccccc1)Oc1ccc2c(=O)c(-c3ccc(OC(C)=O)cc3)coc2c1 (stereo not given in full),60.2,> 100,>1.66,
COC(=O)[C@H](C)NP(=O)(Oc1ccccc1)Oc1cc(O)c2c(=O)c(-c3ccc(O)cc3)coc2c1 (stereo not given in full),57.2,15.7,0.274,
O=c1cc(-c2ccccc2)oc2cc(O)cc(O)c12 [CHRYSIN],> 100,> 100,,
C#Cc1cccc(Nc2ncnc3cc(OCCOC)c(OCCOC)cc23)c1 [ERLOTINIB],5.8,18.5,3.19,
O=c1cc(-c2ccc(O)c(O)c2)oc2cc(O)cc(O)c12 [LUTEOLIN],34.7,> 100,>2.882,

# — ChEMBL document CHEMBL3769357, “Phosphoramidate protides of five flavones and their antiproliferative activity against HepG2 and L-O2 cell lines” (Eur J Med Chem, 2016)
